The EternaBench riboswitch data

System: MS2 coat protein
Test: apparent Kd, MS2 coat protein; higher = weaker binding; RNA-MaP array; FMN 200 µM where present
In short: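 Stalled E. coli RNA polymerase transcribed the designs on Illumina sequencing-chip clusters. SNAP-549-labelled MS2 coat protein was titrated from 0.7 or 1.5 nM, doubling to 3 µM, without and then with constant ligand, in 100 mM Tris-HCl pH 7.5, 80 mM KCl, 4 mM MgCl2, BSA, DTT, yeast tRNA and Tween-20. Per-cluster binding curves were fitted to green signal normalised to red-channel RNA signal and control-cluster median Fmax. The apparent Kd is the median of the filtered fits.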

[1] = designed as: OFF switch for flavin mononucleotide, no ligand
[2] = ligand present: flavin mononucleotide, designed as: OFF switch for flavin mononucleotide
[3] = designed as: ON switch for flavin mononucleotide, no ligand
[4] = ligand present: flavin mononucleotide, designed as: ON switch for flavin mononucleotide

Row | Sequence | apparent Kd [1] [nM] | apparent Kd [2] [nM] | apparent Kd [3] [nM] | apparent Kd [4] [nM]
1 | GUUAAGGUAGGAUAUACGAUAAUAUAGGGUAGAUAUAUAACACAUGAGGAUCACCCAUGUAGAAGGACCAAUUG | 30.2 | 85.7 | – | –
2 | CAGCAUCAUGUAGGAUAUGCGUGGCGAAGCUAUGCAGAAGGACAUGAGGAUCACCCAUGUCUUACUGUGCGUACACAGUUGCUG | 6.87 | 11.3 | – | –
3 | UUAGGACGAAACAUGAGGAUCACCCAUGUGUUAUAAUUAAUAUAGGAUAUGUUUAUACUUUUUGGGCAGAAGGAUGAUAUUGCU | – | – | 19.8 | 16.8
4 | UAUGUAUUCGUAGGAUAUCCGUCGCCACCGUGUGGAGAAGGACGAACAUGAGGAUCACCCAUGUAUCAUGGUGUAGACACUUUU | 98.4 | 154 | – | –
5 | GAUUAACAUGAGGAUCACCCAUGUCGUUAUAUGGGAGGAUAUACGUGGACCGUAGUCCGCGUAGAAGGCCUAAUUG | – | – | 311 | 60.3
6 | UGUGCUAUGUAGAAGGCAGAUCUGAUUCAGAUCUGAGGAUAUACAUGAGGAUCACCCAUGUUAUGCACCAGCACGAGAGUGCAG | 9.17 | 24 | – | –
7 | AUGCUUAUCGAAGGAUAUGGUUACAUGAGGAUCACCCAUGUUAUGCUUGGUUACUUGUUUAGUUUCCAGAAGGUCGAUUAGUUA | 46.9 | 174 | – | –
8 | CCUCGACGGUAGGAUAUCGUCAAACUAUUGUGAUGAGAAGGACUGACAUGAGGAUCACCCAUGUUAACGUGAUG | 18 | 26.2 | – | –
9 | CUGAUGUCAGGAUAUCAGAAAAGGUGCAAGGACGCACCAAAUGAGAAGGGACAUGAGGAUCACCCAUGUAAAAC | 25 | 122 | – | –
10 | AUAAUGAGAGGAUAUACAUGAGGAUCACCCAUGUAAUUAACACGGCGAGCUCCAAUACGUAGAAGGCUCAUUUA | 49.2 | 35 | – | –
11 | UUACUCAUGUAAGGAUAUGCAGCCGUUUCGGUUGCAGAAGGUACUAUAAUACAUGAGGAUCACCCAUGUCUUUUUAAUUUAGAC | – | – | 78.4 | 39.6
12 | AAUAUAAAAGAGCUGGAUAACUCGACAUGAGGAUCACCCAUGUAGGAUAUCAGCACGAUAAGUGCUGAGAAGGACAACCAGCUC | 14.7 | 16.2 | – | –
13 | GGAGGACAUGAGGAUCACCCAUGUGGAUGAUCGCUAGGAUAUGCGUGCGGGAGGAGUGGUGCAGAAGGAGUGGGAU | – | – | 350 | 272
14 | CAGUACUGAGGAUAUACAUGAGGAUCACCCAUGUGGUUAAGCUAGGAAACUAGCAAAUGUAGAAGGCAGUACUG | 240 | 85.1 | – | –
15 | CCGAUAAUAGGACAGGAUAUGACUGUCGUCACAUGAGGAUCACCCAUGUCCCGGCAAUGCCACCGUUAGAAGGGUCCUAUCUCGA | – | – | 14.9 | 14.6
16 | ACAUGAGGAUCACCCAUGUAACAUGUGAAUUAAUUCUUUAACAGAAGGCGAAUAUAUAACAUUGUCGAGGAUAUGUACUUAUGU | 9.85 | 7.41 | – | –
17 | GCUGUCGCUUGAGGAUAUGGUCAGCUUUGCUGACCAGAAGGCAUGUCAAUAGACAUGAGGAUCACCCAUGUAGUAAGGGCGGCU | – | – | 339 | 122
18 | CUUAUUUGAGGAUAUACGUCACCGUCUUCAUGAGUUCAAAUACAUGAGGAUCACCCAUGUAGAAGGCAAUUACU | 25.8 | 39.4 | – | –
19 | UUUUCGUGAGGAUAUCAGUAGUAAAUAAAUAAAAUUACUACUGAGAAGGCACAUGAGGAUCACCCAUGUUCCUU | 12.7 | 22.9 | – | –
20 | CAUCUGUCAGGAUAUAUGCGAGGGCCACGAAGCGGCCCUUCAUAGAAGGGACAUGAGGAUCACCCAUGUAGAUC | 461 | 310 | – | –
21 | ACAUAAAUUCGAGGAUAUCGGUGAAAUAAUUUACGAGAAGGCGAUAAUAGUUAUAGACUUAUAGACAUGAGGAUCACCCAUGUA | – | – | 30.3 | 27.6
22 | AUUUAAAUGUCAGGAUAUGGUAGUUUAUACUUAUCAGAAGGGAUAAUUAUACUCAAGUACAUGAGGAUCACCCAUGUUAAAUCA | – | – | 30.5 | 15.8
23 | AAAAAACAUGAGGAUCACCCAUGUCAGGAUAUCGUGCAGAAAAAAAAAAAAAACUGCACGAGAAGGGACAUGAA | 236 | 192 | – | –
24 | GGCUGGUGAGCAGGAUAUGGUCGUGCCUUUGUUCGUGGUCCCACAUGAGGAUCACCCAUGUUCGACCAGAAGGGCUGACUUGAG | 31 | 18.9 | – | –

Row | Sequence | apparent Kd [1] [nM] | apparent Kd [2] [nM] | apparent Kd [3] [nM] | apparent Kd [4] [nM]
25 | ACAUGAUAUGUAGGAUAUCACAUUAAUUGUUUUAUAAUUGUAUUUAGGAUUUGAGAAGGACAUUUACAUGAGGAUCACCCAUGU | 15.8 | 11.3 | – | –
26 | GUACUGUAGUGAGGAUAUACGAGUACGAUAGUACGGCGAUCCAUUUAUACAUGAGGAUCACCCAUGUAGAAGGCACUUCAGUAC | 6.09 | 61.6 | – | –
27 | GUUUUGGGAGGAUAUGCGUGGAUUAUUUUCGUAUGUUGUUUACAUGAGGAUCACCCAUGUAGAAGGUCUAGAGC | 39.7 | 133 | – | –
28 | GAAUGUCGGGUAGGAUAUGACUUGCCACGGAGGUCAGAAGGGCCACGACAUGAGGAUCACCCAUGUACUGUAUUCCUUUUUCAA | 25.3 | 98.1 | – | –
29 | GGUUGUCAUAGUCAUCCUUUCCGUACAUGAGGAUCACCCAUGUAGGAUAUGCUACUCACAGUGUAGCAGAAGGGCGUGUGUCUU | 16.6 | 17.6 | – | –
30 | GGUUGACAAAGUCAACCUUAACGAACAUGAGGAUCACCCAUGUAGGAUAUGCUACUCAAAGAGUAGCAGAAGGACAUGUGCCUU | 33 | 278 | – | –
31 | GCAGUAAAUAAAUGCACAUGAGGAUCACCCAUGUGGGAGGCACAGGAUAUCGUAUCAUAGUAGUACGAGAAGGGUGAUAAUCUC | – | – | 370 | 64.2
32 | CCGAAUGUCACAGGAUAUGGUCCGGGCACGCGACCAGAAGGGUGAUCUCACAUGAGGAUCACCCAUGUGCAGGCGUAAGGCUGC | – | – | 28.4 | 193
33 | ACCGUGCAAGGAUAUCGUUACCUCGACAUGAGGAUCACCCAUGUGGCCAUAUAGCGAUUGCGAGAAGGUGCGGGUA | 127 | 112 | – | –
34 | AUGUUAUUGGAAGGAUAUAGUUUACUAUUCUAACAUGAGGAUCACCCAUGUAACCUUAUGUGUAUCUAGAAGGUCCAUAACUUA | 54.6 | 62.3 | – | –
35 | CAUAGGCGAGGAUAUACAUGAGGAUCACCCAUGUAAGGAAACCUGGCAGACUCAGAAUGUAGAAGGCGCACUGA | 21.6 | 41 | – | –
36 | CUGAUGUGAGGAUAUCGGGCUACAGCCAGGCUGCUAGCAUACGAGAAGGCACAUGAGGAUCACCCAUGUGAGAA | 48.3 | 49.1 | – | –
37 | UGUCGGAGCAGAGGAUAUAUACAUGAGGAUCACCCAUGUAAAUGAAUGAGCUGGAAACAGCAAGUAUAGAAGGCUGCUCCGACA | – | 16.5 | – | –
38 | GAUCCACAUGAGGAUCACCCAUGUGAGGAUAUGAUACUAUGUACUUCGGUACAUAGUAUCAGAAGGCAUAUGAA | 42 | 196 | – | –
39 | AACGUCUUAGGAUAUACACUGGGACUUGCCAUGUGGGCCCUACAUGAGGAUCACCCAUGUAGAAGGAAGACAUG | 19.6 | 14 | – | –
40 | AAGUAACAUGAGGAUCACCCAUGUGAGGUGAGCGUAGGAUAUCGAGGAGGAAGGGUGGAGCGAGAAGGACGAGAGG | – | – | 362 | 360
41 | CUUUAGUGAGGAUAUGUGGCUUCGAUCGUGAGAUCGAGGCUACAGAAGGCACAUGAGGAUCACCCAUGUACCUU | 14.3 | 17 | – | –
42 | ACAUGAGGAUCACCCAUGUUGAAUUAGGAUAUUUGACUGCACAUGAGGUUCUCCCAUGUUCUACCGGAGAAGGGAUUAAUAAUU | – | – | 549 | 240
43 | GAUCCUUCUGUUAGGAUAUGCUUUGGGCUUCCGCAGCAGAAGGAACAUGAGGAUCACCCAUGUCCAAUGCCGUC | 56.6 | 63.9 | – | –
44 | GGAUCGAGUGUGAGGAUAUGCUGGUCCUUGGAUCAGCAGAAGGCACAUGAGGAUCACCCAUGUGAAAACGGUCC | 26.6 | 189 | – | –
45 | GGGUACAUCGGAGGAUAUCAUGUAAAUACAUGAGGAUCACCCAUGUCGAUGAAGACAUCGGAGAUUGAGAAGGCCGAUGUACCG | – | – | 1070 | 76.3
46 | AUAAACCAAGGAUAUACAUGAGGAUCACCCAUGUUCCCUUGAACCCAGGGUAUGCAAUGUAGAAGGUGGGAAAC | 20 | 29.5 | – | –
47 | UAUAAGCUAGGAUAUACUAACGAAACUAAUGCAUAUAUAUAACAUGAGGAUCACCCAUGUAGAAGGAGCAGAAU | 25.5 | 23 | – | –
48 | UGAUCGAAAGAUCAUAGAUUCUGGCAGGAUAUGCAGUAGUUUUAAUUUACAUGAGGAUCACCCAUGUAGAAGGGCUAGAGUCUA | 6.33 | 7.4 | – | –
